Measurements from the EternaBench riboswitch data.

System: MS2 coat protein
Experiment: apparent Kd, MS2 coat protein; higher = weaker binding; RNA-MaP array
Outline: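 Apparent Kd is the median of per-cluster binding-curve fits for designed RNAs transcribed from sequenced DNA templates on an Illumina sequencing chip. The RNAs were incubated at room temperature with fluorescently labeled MS2 coat protein at 1.5 nM to 3 μM, with or without input ligand, and designs measured on fewer than 10 clusters were excluded.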

[1] = designed as: OFF switch for flavin mononucleotide, no ligand
[2] = ligand present: flavin mononucleotide, designed as: OFF switch for flavin mononucleotide
[3] = designed as: ON switch for flavin mononucleotide, no ligand
[4] = ligand present: flavin mononucleotide, designed as: ON switch for flavin mononucleotide
[5] = designed as: OFF switch for tryptophan, no ligand
[6] = ligand present: tryptophan, designed as: OFF switch for tryptophan
[7] = designed as: ON switch for tryptophan, no ligand
[8] = ligand present: tryptophan, designed as: ON switch for tryptophan
[9] = designed as: OFF switch for theophylline, no ligand
[10] = ligand present: theophylline, designed as: OFF switch for theophylline
[11] = designed as: ON switch for theophylline, no ligand
[12] = ligand present: theophylline, designed as: ON switch for theophylline

Sequence | apparent Kd [1] | apparent Kd [2] | apparent Kd [3] | apparent Kd [4] | other results
ACCAUGUAAGGAUAUCACAAGUUGAGUAGUUCGUUUGGGUGUGAGAAGGUACAUGAGGAUCACCCAUGUUCUGG | 154 nM | 237 nM | – | – | –
GACAACCACAUGAGGAUCACCCAUGUUUACAUACACAAGGGAAGAAGGGAACCUAAAGGAUCAAAUCAGGAUAUUCGUAUUGUA | – | – | 27 nM | 19.5 nM | –
ACAAGCCGAGGAUAUACAAGAAAGGCAAGACUGAUAAGAUAACAUGAGGAUCACCCAUGUAGAAGGCGGAAUAC | 10.4 nM | 14.1 nM | – | – | –
AUGAUAUGGGACAUGAGGAUCACCCAUGUCGGCUUUGUCACGCAGGAUAUUGCGACUCAAAUCGUCAAGAAGGGCGGAGACUCC | 21.5 nM | 19.6 nM | – | – | –
AUAACGACUUCAGGAUAUCUAAUAUGGCCUAUAUGCUGAAAACAUGAGGAUCACCCAUGUCAAGGAGAGAAGGGAAGACAAACA | 13.3 nM | 10.2 nM | – | – | –
GAUACUACAUAGAAGGUACCGAUGAGCAAUUAACAAUGUGCGGCAACAUGAGGAUCACCCAUGUGUAAGGAUAUAUGCAGAACA | 20.9 nM | 15.5 nM | – | – | –
CUUGUGCUGACGGCCGCCACUUUAUGGGAGUCCUGUUCUGAUUGAUACAUGAGGAUCACCCAUGUAAGGACCGGGUCGUACCAUA | – | – | – | – | apparent Kd [5]: 18 nM; apparent Kd [6]: 22.3 nM
UAAAUUGAAGGAUAUACAUGAGGAUCACCCAUGUAAGAAAUACAUGAAAAUAACAACAGUAGAAGGUCAAAACU | 15.9 nM | 12.7 nM | – | – | –
GGCCUCACAUGAGGAUCACCCAUGUUACUACUUGUUCGAUUGGAGGAUAUCUCUAGAAUUUACUGAGAGAAGGCCAAUAUGGGA | 236 nM | 191 nM | – | – | –
CGCUAAGAGCGGCACCUCCACAUGAGGAUCACCCAUGUUUGAAGAAGGCCAAUUUACGUAAGACUGGAGGAUAUUCAGGAGAGU | – | – | 10.1 nM | 5.9 nM | –
AAUAGAGCACUAGGAUAUGUUUCGUGUGCAGGUGGACAUGAGGAUCACCCAUGUAUAUGUUCAAGACAGAAGGAGACAGAUGAA | 59.2 nM | 38.4 nM | – | – | –
UUACGGCAAGGAUAUACAUGAGGAUCACCCAUGUACUCUUUAUAAAUUAGUCAGCAUGGUAGAAGGUGCCGCUA | 9.04 nM | 11 nM | – | – | –
AUAAAAGACAUGAGGAUCACCCAUGUAGCUCCUCGGUCUUCGAGAAGGUUCUUGCCCAGAGCGUGAAAGGAUAUCGCAUAUAUC | 353 nM | 448 nM | – | – | –
UGGAAUGUGCAAGGAUAUUGGCGGUGUGGAAUAGAAUCACUCGAACAUGAGGAUCACCCAUGUUGCAAGAAGGUGCGGGAACGA | 38.2 nM | 33.5 nM | – | – | –
UCCGUUGUAGGAUAUACAUGAGGAUCACCCAUGUAAUGUGGGCAAUUAUAAACUUACUGUAGAAGGACAGAGUG | 493 nM | 555 nM | – | – | –
CUAGGCGUGCAGAAGGCGGAAAUAUUUCGUGGCCGAGGAUAUGCUGAUAUAUCGCAAGUGACAUGAGGAUCACCCAUGUGUCUA | – | – | 16.6 nM | 14.2 nM | –
UUGUGACAUGAGGAUCACCCAUGUGAGGAUAUUCUGCUUGUGGAUAGUACGACUUGAUGAAGAAGGCACGUUAU | 34.7 nM | 33.3 nM | – | – | –
CAUUUACAUGAGGAUCACCCAUGUUAGUAAUGCUGAGGAUAUGGUCCACGCUCCUAUUUACCAGAAGGCAGUCUUG | – | – | 19.2 nM | 13.8 nM | –
UGGCCGUAGAAGAAGGAGGACACCGUUUUGUCACGGACAUGAGGAUCACCCAUGUAGAUAAUUGCCUAGGAUAUUCGCUCAUUU | – | – | 15.9 nM | 7.52 nM | –
UCAUUUUCAGAAGGAUAUUUACCAGGCCAAGGUAAAGAAGGUCUAUGGGUCACUUCCUUGAUACAUGAGGAUCACCCAUGUGAA | 292 nM | 429 nM | – | – | –
AUACGAGCCAAGAAGGAGGGAGAUCCUGCAGUCCUAGGAUAUUGGCCACAAUCGGCGGACGACAUGAGGAUCACCCAUGUCCCG | – | – | 41.8 nM | 16 nM | –
GUCUAAGGCCAAGGAUAUUGCGUACUUGCGGAUGAUAGUAGAAAACAUGAGGAUCACCCAUGUCACAAGAAGGUGGUCCUGGGA | 323 nM | 176 nM | – | – | –
CAACGGUUAGAGAAGGCAUAGUAAAGAAUUCAAUGAGGAUAUCUAAAGAAAUGUAUAGGUCUUUUACAUGAGGAUCACCCAUGU | 17.6 nM | 9.47 nM | – | – | –
UCAGGACAUGAGGAUCACCCAUGUUGUCAAACCAAAGGAUAUAGGCUGAUCGAAAGAGAACUAGAAGGUUGCGAUU | – | – | 20.1 nM | 15.6 nM | –
UCGCUAUUGUCGGCCGCCACUACUGCAGGGAAACAAAUAUAACCACAUGAGGAUCACCCAUGUCUUAGGACCGGGACACCCAUCU | – | – | – | – | apparent Kd [7]: 98.3 nM; apparent Kd [8]: 80.7 nM
UCCUCGCACGAGAAGGCAAGCCGAGAAACACCUUGAGGAUAUCGUCGACAGACCACCGGGACAUGAGGAUCACCCAUGUGGGCC | 75.2 nM | 49 nM | – | – | –
CUAGUGUGAGGAUAUGAGUCAACCUUUUAGUUCUAAGGAGAUCAGAAGGCACAUGAGGAUCACCCAUGUCAGAA | 33.4 nM | 84 nM | – | – | –

Sequence | apparent Kd [1] | apparent Kd [2] | apparent Kd [3] | apparent Kd [4] | other results
AUCAUCAGUUCGGCCGCCACUGUUUGGCACAGUUGUAUCGUACAUGAGGAUCACCCAUGUCACCACAGGACCGGGAACGCCGUCG | – | – | – | – | apparent Kd [5]: 16.1 nM; apparent Kd [6]: 17.3 nM
UAAUUCACUAUUCACGGUCCGAUGUUCGAUACCAGAUCAUUUCGAAUCCCUUGGCAGCGAUUAACAUGAGGAUCACCCAUGUAAC | – | – | – | – | apparent Kd [9]: 32.2 nM; apparent Kd [10]: 83.9 nM
GUACUGCAGUUAGGAUAUACCGGAGGAUUAUACACCUACUAACAUGAGGAUCACCCAUGUCUCUCGUAGAAGGAACAUAUUAGC | – | – | 20.9 nM | 16.5 nM | –
AAACAUGCGUGAGAGGAUAUGUCAUUAAUAACAUGAGGAUCACCCAUGUUCGAUGAUUGAAAUAAACAGAAGGCUCCGGUCUGUAA | – | – | 27 nM | 18.7 nM | –
CUGAAGUAAGGAUAUAUAUACCAUAGACCAUUAAAGACAUUAUAGAAGGUACAUGAGGAUCACCCAUGUGGGAA | 29.9 nM | 26.4 nM | – | – | –
CUUACACAUGAGGAUCACCCAUGUCAUGAUACCAGCCAAUACACUGGCCCUUGGCAGCAUCUCAGCCUCAGCUACAUUGACUGAC | – | – | – | – | apparent Kd [11]: 19.9 nM; apparent Kd [12]: 27.1 nM
ACCAUCACAUGAGGAUCACCCAUGUAAAUAACUACAUAGACGGAGGAUAUCACAAUAACAGCGAAAGAGAAGGCCGGUGUAAAA | – | – | 11.5 nM | 8.1 nM | –
UACAUACAUGAGGAUCACCCAUGUUGCGAUACCAGCGAAAGAGACCGCCCUUGGCAGCGCUCAUUUAGUUCCAUUCUUGAUCGAA | – | – | – | – | apparent Kd [11]: 14.3 nM; apparent Kd [12]: 25.1 nM
CCUCAGCAAUUGGAUACCAGUACAUCGUAAGACAUGAGGAUCACCCAUGUGGGCUUGACAUACCCUUGGCAGCCAUCCUUGAUCC | – | – | – | – | apparent Kd [11]: 234 nM; apparent Kd [12]: 252 nM
UCAGCACAUGAGGAUCACCCAUGUCGUGAUACCAGCCUGUGCGAAGGCCCUUGGCAGCACAGUCCCGAUUUGCUUAUAUGCACUU | – | – | – | – | apparent Kd [11]: 35.7 nM; apparent Kd [12]: 36.9 nM
UAUCUAACGAAGGAUACCAGUACAUGAGAGUACAUGAGGAUCACCCAUGUUAGAUACGGGUACCCUUGGCAGCCUCACCUACACC | – | – | – | – | apparent Kd [11]: 56.8 nM; apparent Kd [12]: 63.3 nM
AGGCGCAACGUAGGAUAUACCGGCAUUGUCCAAGUAGAAGGACGUUGUGAUCGCUAGGUAACAUGAGGAUCACCCAUGUCUUAC | – | – | 6.96 nM | 5.8 nM | –
UGUCGAUGAUCCAAGGAUAUAUGGAUGCUGACAUGAGGAUCACCCAUGUCCCGAGAAAUCAUUAAAUAGAAGGUGGGCUAUGGCAA | – | – | 45.9 nM | 21.2 nM | –
CAUCCAACACAAGGAUAUUGGACGUUUUUCAGCGCACAUGAGGAUCACCCAUGUACAAGGGAGUACAAGAAGGUGUUUUGGAUC | – | – | 27.1 nM | 9.49 nM | –
UCGACAUGAGGAUCACCCAUGUGCCUCGGAUGUCGUUAGAGUGAGGAUAUGUCACACCAAAACGUACAGAAGGCACUUAUUAGA | 296 nM | 267 nM | – | – | –
CAUCCACCUGAAGCCUCCCAAUUCCUCGAUACCAGAGGAUUAAGACUCCCUUGGCAGCGAGCUACAUGAGGAUCACCCAUGUGCC | – | – | – | – | apparent Kd [9]: 19.1 nM; apparent Kd [10]: 23.9 nM
GAGGCAACGAUGGAGGAUAUACUAGGUAAUACAUGAGGAUCACCCAUGUGAGAAAGAGAGUACAUGUAGAAGGCCAGAUAUGCGGU | – | – | 30.5 nM | 11.8 nM | –
GGAUACAGGAUAGGAUAUUCUGGGCCUUACAUGAGGAUCACCCAUGUGGAUUUUAUAUAUAGCCGGAAGAAGGAUCAACAGGUG | 11.8 nM | 9.21 nM | – | – | –
GAAAACGAUCCCAAUACAUGAGGAUCACCCAUGUGGUGCAGUCAGGAUAUCACUACACCAAAACUUGAGAAGGGACACAUCGCC | 347 nM | 318 nM | – | – | –
CACGCGGAGUUAGGAUAUAACGAUUGUCAGCCGUUAGAAGGAACCCAUCGCAAAUCUACGUCUAACAUGAGGAUCACCCAUGUU | – | – | 6.85 nM | 5.7 nM | –
CGGGAACGAUAUGAUACCAGCCUGCGAAAGAAUGCUUAGUACAUGAGGAUCACCCAUGUAGGCCCUUGGCAGCAUCGACUCAAGU | – | – | – | – | apparent Kd [9]: 14.8 nM; apparent Kd [10]: 19.7 nM
AUAAAUAAUUCAGGAUAUUGCGAUCAAACAACAUGAGGAUCACCCAUGUCCGUAAACACAACAAGCAAGAAGGGAAAGAAUCAA | – | – | 24.6 nM | 14.6 nM | –
AUUAACAUGAGGAUCACCCAUGUUCUCACACGAGGACCGGUACGGCCGCCACUCGGUUUGGUAUUGGUCACUAGGCAGUUAGGAG | – | – | – | – | apparent Kd [7]: 15.9 nM; apparent Kd [8]: 17.6 nM
AAUGAAAAGCAGAAGGCCUUAGCAAGUCGUAGAGGAGGAUAUGCGUACGCGGGUUGGCCAACAUGAGGAUCACCCAUGUCACCA | 22.4 nM | 26.3 nM | – | – | –
CUCAAGUAAGGAUAUAUUCACGCUCGUAAUUAGUGUCGCGCAUAGAAGGUACAUGAGGAUCACCCAUGUCAUGU | – | 18.4 nM | – | – | –
GUCCUUAUAACAUGAGGAUCACCCAUGUAAUUCAAUCUGCGAGAGGAUAUGUCUGAGCAUCCCACACAGAAGGCUCCGGAACAG | 22.8 nM | 20.1 nM | – | – | –
UAGACAAAACAGAAGGAAUGAAGUAGAACAACAAUAGGAUAUGUAUAAAAGUAUACAUGAGGAUCACCCAUGUUACCAACAUGA | – | – | 11.3 nM | 9.34 nM | –
